M1 agonist = agonists of M1 muscarinic receptor | AID 626 | B-score at 10 µM | CHO-M1 cells, Fluo-4 calcium fluorescence, agonist mode; hits give high values | actives 3% (n = 64,000);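 active = fluorescence rise, raw or as B-score row- and column-corrected plate score, outside the 99.7% band of its plate's samples, either direction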
JNK3 blocker = blocks human JNK3 kinase activity; purified JNK3 kinase activity, HTS; inhibition, % at 8 µM; actives 0.61% (n = 60,000); AID 746; P53779; in the data active = inhibition above about 17%
M1 antagonist = blocks the rat M1 muscarinic receptor response to acetylcholine; B-score at 10 µM; AID 628; CHO-M1 cells, Fluo-4 calcium, ACh EC80 antagonist mode; hits give low values; P08482; actives 3.4% (n = 64,000);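 active = calcium fluorescence response, raw or row-and-column corrected B-score, differing from the plate sample mean either way at a set confidence level, mostly lower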
Jurkat tox 60K = reduces viability or proliferation of Jurkat cells; Jurkat E6.1 viability, ATP luminescence, 48 h; inhibition, % at 4 µM; actives 1.2% (n = 56,000); AID 463;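 active = inhibition above the mean inhibition of all tested compounds plus 3 SD, cut at about 28% in these data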
S1P3 ag = S1P3 (human) receptor agonism. Q99500. S1P3 NFAT-BLA reporter cells, FRET ratio; relative to 1 µM S1P, basal subtracted. activation, % at 4.5 µM. actives 0.1% (n = 60,000). AID 373;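 active = activation above the screen-wide mean plus 3 SD, cut at about 4.5% in these data, passing the limit was not always enough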
Target sequence (Q99500 whole entry, looked up): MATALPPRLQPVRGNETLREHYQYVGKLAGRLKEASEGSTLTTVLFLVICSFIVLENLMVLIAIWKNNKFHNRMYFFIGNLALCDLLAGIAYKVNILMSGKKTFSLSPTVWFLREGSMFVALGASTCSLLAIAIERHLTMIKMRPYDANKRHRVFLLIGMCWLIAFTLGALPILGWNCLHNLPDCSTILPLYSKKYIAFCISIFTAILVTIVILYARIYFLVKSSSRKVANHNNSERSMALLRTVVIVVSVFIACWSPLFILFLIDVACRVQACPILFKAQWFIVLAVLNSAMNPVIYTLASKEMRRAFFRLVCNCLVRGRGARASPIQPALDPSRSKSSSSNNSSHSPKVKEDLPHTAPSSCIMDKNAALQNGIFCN
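Measure – % activation relative to 1 µM S1P (100%), per plate · System – stable CHO line with human S1P3, Gα16, NFAT-BLA reporter · Timing – cells plated overnight, compound 4 h 37 °C, substrate 2 h RT · Technique – fluorescent BLA substrate, ex 405 nm, em 460/535 nm ratio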
S1P1 ag-PAM = S1P1 (human) agonism or agonism potentiation | AID 449 | S1P1 CRE-bla cells, forskolin, beta-lactamase FRET, potentiator mode; S1P1 agonist co-added at EC20, 2 nM; 100% = saturating reference agonist, 0% = basal | P21453 | actives 0.57% (n = 56,000) | activation, % at 9.5 µM;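 active = activation above a cutoff set at the mean activation of all tested compounds plus 3 SD, cut at about 54% in these data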;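 also: forskolin at 4 µM as EC80 and the EC20 agonist is SEW2871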
Each line names hits and unclear results; the compound was inactive in the other large screens. The list is not random: actives were taken first. Their share in the collection is about 7.4%.

CCOc1ccc(-c2nnc(-c3ccco3)o2)cc1OCC	S1P1 ag-PAM 99.3
O=C(Cc1coc(-c2ccc(F)cc2)n1)N1CCOCC1	none
CCOc1ccc(-c2nc(-c3ccccc3)no2)cc1OCC	S1P3 ag 14.2, S1P1 ag-PAM 107.5
COc1cc(NC(=O)C2CCCCC2)c(OC)cc1NC(=O)CCC(=O)NCc1ccco1	none
CC1CC(C)CN(S(=O)(=O)c2ccc(C(=O)Nc3nnc(-c4cccs4)o3)cc2)C1 (stereo not drawn)	Jurkat tox 60K 44.5
Cc1ccc(-c2nc(CSCC(=O)N3CCOCC3)c(C)o2)cc1	none
CCC(CC)COC(=O)C(C#N)c1nc2ccccc2nc1N1CCN(CC)CC1 (stereo not drawn)	none
N#CC(c1nc2ccccc2nc1N1CCCC1)S(=O)(=O)c1cccs1 (stereo not drawn)	none
COCCn1c(=O)c2c(nc3n2CCN3c2ccc(C)cc2)n(C)c1=O	none
CCOC(=O)N1CCC(NC(=O)c2cnc3n(c2=O)CCS3)CC1	none
CCCCN(C)C(=O)c1oc2ccc(S(=O)(=O)N3CCCCCC3)cc2c1C	none
O=S(=O)(CCSc1ccccn1)c1nc2ccccc2s1	Jurkat tox 60K 49.8, S1P1 ag-PAM 88.1
CCN(CC)C(=O)C(C)OC(=O)COc1ccc(Cl)cc1C (stereo not drawn)	M1 antagonist 1.86
CCN(CC)c1ccc(NC(=O)c2ccccc2F)cc1	Jurkat tox 60K 57.1
C=CCOC(=O)COc1ccc2c(C)c(CC)c(=O)oc2c1	none (no result: S1P1 ag-PAM)
Cc1noc(C)c1CSc1nnc2c(C)cc3ccccc3n12	M1 agonist 1.67
COC(=O)c1ccc(Oc2cc(C)nc(-n3nc(C)cc3C)n2)cc1	Jurkat tox 60K 99.9
CCc1ccc(C2CC(c3ccc(C)cc3)n3nc(N)nc3N2)cc1 (stereo not drawn)	none
Cc1ccsc1C(=O)Nc1nnc(-c2ccco2)o1	Jurkat tox 60K 89.2
CCSc1nc2c(c(=O)[nH]c(=O)n2C)n1CC(O)COc1ccccc1C (stereo not drawn)	none
CCNc1nc2c(c(=O)n(Cc3ccccc3)c(=O)n2C)n1Cc1ccccc1	none
COc1ccc(C2=CC(c3ccc(OC)c(OC)c3)n3nnnc3N2)c(OC)c1 (stereo not drawn)	none
Cc1ccc(CCP(=O)(O)CN2CCCCC2)cn1	none
O=C(CC1(O)C(=O)N(C/C=C/c2ccccc2)c2ccccc21)c1ccccn1 (stereo not drawn)	M1 antagonist 1.94 (no result: S1P1 ag-PAM)
Cn1cnnc1SCC(=O)N1c2ccccc2-c2c(ssc2=S)C1(C)C	M1 antagonist -1.95
Cc1cc(C)c(C(=O)CC2(O)C(=O)Nc3ccccc32)cc1C (stereo not drawn)	none (no result: JNK3 blocker, Jurkat tox 60K, S1P3 ag, S1P1 ag-PAM)
O=C(O)Cn1nnnc1-c1ccc(F)cc1	M1 agonist -2.04
COc1ccc(Cc2nc(-c3ccc(-n4cccc4)cc3)no2)cc1OC	S1P1 ag-PAM 66.3
CCOc1ccc(-c2nnc(-c3cccs3)o2)cc1OCC	S1P1 ag-PAM 103.5
COC(=O)c1cccc2c1-c1ccccc1/C2=N/O	JNK3 blocker 53.5
O=C(CCn1nc(-c2ccccc2)ccc1=O)N1CCOCC1	none
CCOC(=O)c1[nH]c2ccc(C)cc2c1N	none (no result: Jurkat tox 60K)
COc1cccc(N=Cc2ccc(O)cc2O)c1	M1 agonist 2.25
N#Cc1c(-c2ccco2)nc(SCC(=O)Nc2cccc(Cl)c2)[nH]c1=O	JNK3 blocker 25.1
CCCCOc1ncnc2c1[nH]c1ccccc12	Jurkat tox 60K 76.5
O=C(CNC(=O)c1ccc(Br)o1)Nc1cccc(-c2cnc3ccccc3n2)c1	JNK3 blocker 19.7 (no result: S1P1 ag-PAM)
CCOCCn1c(CN2CCCCC2C)nc2c1c(=O)n(C)c(=O)n2C (stereo not drawn)	M1 antagonist -3.17
CC1Cc2cc(/C(O)=C3/C(=O)C(=O)N(CC4CCCO4)C3c3ccco3)ccc2O1 (stereo not drawn)	none
CC(C)CC(OC(=O)c1ccco1)C(=O)NC1CCCCC1 (stereo not drawn)	none
CCOC(=O)CNc1c(-c2ccc(O)cc2)nc2ccc(Cl)cn12	M1 agonist 7.83
CCn1c(SCC(=O)N2CCCc3ccccc32)nc2c(c1=O)SC(C)C2 (stereo not drawn)	M1 antagonist 3.25
CCOC(=O)c1cnc2c(C(=O)OC)cccc2c1NCCN1CCOCC1	none (no result: JNK3 blocker, Jurkat tox 60K, S1P3 ag, S1P1 ag-PAM)
Cn1cc(C(=O)c2ccc(Cl)cc2)cc1-c1nc2ccccc2n1C	Jurkat tox 60K 42.5
Cc1cc(NC(=O)CSc2nc(-c3ccco3)cc(C(F)(F)F)n2)n(-c2ccccc2)n1	Jurkat tox 60K 32.6
CC1Cc2nc(SCC(=O)NCc3ccco3)n(Cc3ccccc3)c(=O)c2S1 (stereo not drawn)	none
Cc1noc(C)c1COc1cccc(C(=O)OCC(=O)N2CC(=O)Nc3ccccc32)c1	Jurkat tox 60K 84.4
COc1ccc(Cn2c(C3CC3)nc3ccc(NC(=O)c4ccco4)cc3c2=O)cc1	none
CC(C)C(NC(=O)CNC(=O)OC(C)(C)C)C(=O)NCc1ccccc1 (stereo not drawn)	none
Cn1c(C(=O)N2CCCc3ccccc32)cc2sccc21	S1P1 ag-PAM 85.7
CCCC(=O)Nc1nc2ccc(S(=O)(=O)N3CCCCC3)cc2s1	Jurkat tox 60K 78.7
Cc1ccccc1-n1nnnc1SCC(=O)Nc1ccc(S(=O)(=O)N2CCCC2)cc1	none
COCCCN1C(=O)c2[nH]nc(-c3ccccc3O)c2C1c1cccc(Cl)c1 (stereo not drawn)	Jurkat tox 60K 90.5
OC1(c2cccc(C(F)(F)F)c2)CCN(c2ncnc3c2[nH]c2ccc(F)cc23)CC1	Jurkat tox 60K 52.8, S1P1 ag-PAM 99.8
S=C(c1ccc(-c2ccccc2Cl)o1)N1CCOCC1	M1 antagonist 1.08
O=C(Nc1nccs1)c1ccc(Br)o1	JNK3 blocker 18.1 (no result: M1 agonist, M1 antagonist)
CS(=O)(=O)c1cccc(C(=O)NCc2ccccc2)c1	none
COc1ccc(C(NC(=O)CNC(C)=O)C(=O)Nc2ccc3c(c2)OCCO3)cc1 (stereo not drawn)	none
N#CCCCSC1=C(C#N)C(c2ccccc2Cl)CC(=O)N1 (stereo not drawn)	none
Fc1ccc2[nH]c3c(N4CCN(c5ccccc5)CC4)ncnc3c2c1	S1P1 ag-PAM 106.0 (no result: Jurkat tox 60K)
CCOC(=O)N1CCC(N2C(=O)c3ccccc3C2Nc2ccccc2C)CC1 (stereo not drawn)	none
O=C(c1cccnc1)N1CCCc2ccccc21	M1 agonist -2.97
O=S(=O)(NC1CCc2ccccc21)c1ccc(S(=O)(=O)N2CCCC2)cc1 (stereo not drawn)	none
CC(=O)Nc1ccc(S(=O)(=O)n2cnc3cc(C)c(C)cc32)cc1	Jurkat tox 60K 28.5
O=c1c2c3c(sc2n2cnnc2n1-c1ccccc1)N(Cc1ccccc1)CCC3	none
Cc1ccc(NC(=O)CS(=O)(=O)c2c[nH]c3ccccc23)c(C)c1	none (no result: JNK3 blocker, Jurkat tox 60K, S1P3 ag, S1P1 ag-PAM)
CSc1cccc(NC(=O)CN(c2cc(C)ccc2C)S(C)(=O)=O)c1	M1 antagonist 1.24
CCN(c1ccccc1)S(=O)(=O)c1ccc(F)c(C(=O)O)c1	none
Cc1cc(C)cc(-c2nc(-c3ccncc3)no2)c1	S1P1 ag-PAM 105.2
Cc1oc(-c2ccccc2)nc1Cn1cccc1C1=NC(c2ccccc2)CO1 (stereo not drawn)	S1P1 ag-PAM 103.5
